Results reported in PMC7113734 (Antiviral Research, 2016).
Values joined by “and” are separate entries in the source; they are usually repeats but may differ in a detail not shown here. Identical values can stand only once. “Also recorded” adds a separate entry of the source.

Legend:
HIVIIIB = assay: Virucidal assay; format: cell-based, HIV-1; details: virions treated 20 min, washed, CEM-SS cells
In short: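 Test compound incubated with undiluted HIV-1 IIIB for 20 min at 37 °C. Virus pelleted at 13,800 rpm, 4 °C, 90 min, then washed five times with culture medium. Pellet resuspended in RPMI to the predetermined titer of untreated virus and used to infect CEM-SS cells for 6 days at 37 °C/5% CO2. Infectivity read by XTT cell viability.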

[1] = Maximum tolerated dose, single oral administration; format: in vivo, Sprague-Dawley rats; details: single oral 750, 1000, 1500, 2000 mg/kg; rats
In short: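 Single oral gavage in Sprague-Dawley rats, 8 per group (4 female, 4 male). Doses of 750, 1000, 1500 or 2000 mg/kg given in 5% DMSO/70% PEG400 in water, or 2000 mg/kg in 2% CMC-Na in water. Dose volume 10 mL/kg, or 20 mL/kg at 2000 mg/kg. Four-day observation after dosing: cageside and clinical signs, body weight, food consumption.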

[2] = Fourteen-day repeat dose toxicity study; format: in vivo, Sprague-Dawley rats; details: rats
In short: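 Thirty-two Sprague-Dawley rats in four groups of 8, alongside a control article. Daily oral gavage for 14 days at 500, 1000 or 2000 mg/kg, given as suspension in 2% CMC-Na in water. Per group, 4 main animals necropsied Day 15 and 4 recovery animals Day 29. Blood for clinical pathology taken before sacrifice. Endpoints: clinical observations, body weight, food consumption, clinical chemistry, hematology, coagulation, urinalysis, organ weights, gross and microscopic pathology.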

[3] = test system: Venezuelan equine encephalitis virus; format: cell-based
[4] = test system: influenza A virus type H1N1; assay: DMID antiviral screening, influenza A; format: cell-based
[5] = test system: respiratory syncytial virus; assay: DMID antiviral screening, RSV; format: cell-based

SMILES	concentration reducing infectivity of HIV virions (virucidal) (HIVIIIB)	toxicity in MTD study [1]	urine observation in repeat dose study ([2]; at the higher doses)	toxicity in repeat dose study ([2]; oral 500, 1000, 2000 mg/kg for 14 consecutive days)	antiviral activity [3]	antiviral activity [4]	antiviral activity [5]
CCCC(=O)OCSc1ccccc1C(=O)NCCC(N)=O [NS1040, ((2-((3-amino-3-oxopropyl)carbamoyl)phenyl)thio)methyl butyrate]	50 µM and > 50 µM	did not exhibit any toxicity at any dose	cloudy urine samples were noted for some of the rats	no toxicity observed; also recorded: non-toxic			
NC(=O)CCNC(=O)c1ccccc1S [MDH-1-38, N-(3-amino-3-oxopropyl)-2-mercaptobenzamide]					failed to show any activity	failed to show any activity	failed to show any activity
